Bioassay records as filed in PubChem.
A selection: hits, their analogues and other compounds. The true share with any hit is near 3.1%.
Beta apoptosis: blocks beta cell apoptosis; hit rate 0.8% among 300,000; INS-1E cytokine-induced death, ATP luminescence, 48 h; percent of positive-control rescue, neutral wells zero; protection from apoptosis, % (test concentration not listed);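 active means Every replicate reaches about 75%, or at least half do and their mean reaches it too, limit read from the data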;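 further: 0% = cytokine-treated negative control wells and 100% = positive control rescue; higher means more ATP so stronger rescue from cytokine killing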
CSC inhib: blocks cancer stem cells; cancer stem cell-like cells viability, luminescence; inhibition, % at 7.5 µM; hit rate 1.1% among 300,000; AID 2717; in the data active means inhibition above about 75%; tested in HMLE shEcad cells
Calb FLC: C. albicans growth modulation with fluconazole; growth inhibition, % (test concentration not listed); C. albicans CaCi-2 (fluconazole-resistant clinical isolate) + fluconazole, Alamar Blue growth, 48 h; hit rate 0.57% among 300,000;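 active means growth inhibition above about 58% in most replicates, limit read from the data, passing the limit was not always enough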;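 further: all wells also contain fluconazole at 8 µg/ml as a sub-toxic cotreatment; 0% = median of DMSO wells and 100% = median of geldanamycin control wells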
Bfl-1 A1 inh: inhibitors of the anti-apoptotic protein A1, read as caspase activation; MEF A1-2A-BIM cells, Caspase-Glo 3/7 luminescence, 3 h; percent of clofoctol response, vehicle zero; caspase activation, % (concentration not given with the values); AID 2462; hit rate 0.066% among 330,000;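 active means over half of replicate activation scores above 10%, or exactly half above 10 with the replicate mean above 10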
T cruzi repl: blocks replication of Trypanosoma cruzi. hit rate 1.4% among 300,000. AID 1885. T. cruzi beta-gal in NIH3T3, luminescence, 90 h. inhibition, % (no concentration beside the values);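 active means mean inhibition across valid replicates above about 55%, limit read from the data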;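 further: signal also drops with host cell toxicity which is not excluded here; 0% = plate median of DMSO wells and 100% = zero luminescence signal; higher percent means less beta-gal luminescence so fewer parasites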
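System: Mouse NIH/3T3 fibroblasts infected with β-gal-expressing T. cruzi Tulahuen C4 | Quantity: NIH/3T3 cells, 5,000 per well | Reagent: 5000 reporter trypomastigotes per well | Dosing: Compound pinned at 50 nL/well, DMSO | Schedule: 3 h host attachment, then at least 90 h co-culture | Detection: GalScreen luminescence, 60 min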
TAG inh: triacylglycerol accumulation inhibition; H9c2 cells, Nile Red lipid (TAG) fluorescence; cells loaded with 200 µM oleic acid; inhibition, % at 12.5 µM; hit rate 0.66% among 230,000; AID 651582;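 active means pattern-corrected inhibition of lipid staining of at least 50% with the nuclear-stain viability signal not falling by more than 50%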;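 further: 0% = DMSO wells and 100% = triacsin C control wells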
* marks the source's active call; other numbers are inactive results.

For FC(F)=C(F)CCSc1ncn[nH]1 the results were Beta apoptosis -4.2, CSC inhib -4.6, Calb FLC -1.2, Bfl-1 A1 inh 0.0, T cruzi repl -9.7 and TAG inh 1.5.
`Cc1ccc(-n2c(O)c(/C=C/C=Nc3ccccc3)c(=O)[nH]c2=O)cc1` gave Calb FLC 25.7, Bfl-1 A1 inh 2.1 and T cruzi repl -20.1.
Cc1cc(O)c2c(c1)C(=O)C13C(=C2O)C(=O)[C@H]2[C@@H](O)[C@@H]1[C@H]1[C@H](O)[C@@H]3C(=O)C3=C(O)c4c(O)cc(C)cc4C(=O)C312 (some centres not stated) was read as Beta apoptosis 105.6*, CSC inhib 73.0 and Bfl-1 A1 inh -0.5.
CCCCCc1cc(O)c2c3c(c(=O)oc2c1)CN(C)CC3 was read as Beta apoptosis 10.4, CSC inhib 84.0*, Calb FLC -6.7, Bfl-1 A1 inh 1.0, T cruzi repl 2.9 and TAG inh 6.5.
For O=C(c1cc2c(s1)-c1ccccc1OC2)N1CCC2(CC1)OCCO2 the results were CSC inhib 43.5, Calb FLC 100.2*, Bfl-1 A1 inh -7.7 and T cruzi repl -13.7.
`O=C(Cn1c(NCCCl)nc2ccccc21)c1ccc(Br)cc1` gave Calb FLC -2.9, Bfl-1 A1 inh 0.2, T cruzi repl 16.8 and TAG inh 6.4.
COc1ccc(-n2c(-c3ccccc3[N+](=O)[O-])nc3ccccc3c2=O)cc1 was read as Beta apoptosis 6.0, CSC inhib -15.7, Calb FLC 1.5, Bfl-1 A1 inh -0.6 and T cruzi repl -19.2.
For COc1cc(C)c(CN2CC=C(c3ccc(F)cc3)CC2)cc1C the results were Beta apoptosis -0.7, CSC inhib 27.0, Calb FLC -2.9, Bfl-1 A1 inh -1.3, T cruzi repl 31.1 and TAG inh -18.3.
`CCOC(=O)[C@@H]1[C@H]2COc3ccc(Br)cc3[C@@H]2N2C(=O)N(c3cccc(C)c3)C(=O)[C@]12C` gave Beta apoptosis -2.7, CSC inhib -7.9, Calb FLC -0.2, Bfl-1 A1 inh -0.1, T cruzi repl -12.8 and TAG inh 2.2.
Oc1ccccc1/C=N/NP(=S)(c1ccccc1)c1ccccc1 was read as Beta apoptosis 6.3, CSC inhib 96.5*, Calb FLC 13.5, Bfl-1 A1 inh -0.1, T cruzi repl 10.2 and TAG inh -41.0.
O=C(O)c1cc[c]([Hg][Cl])cc1 was read as Beta apoptosis 1.0, CSC inhib -5.0, Bfl-1 A1 inh -0.1 and TAG inh 13.5.
Oc1c(Br)cc(Br)cc1Oc1ccc(Br)cc1Br was read as Beta apoptosis 9.4, CSC inhib 107.8*, Calb FLC 87.4*, Bfl-1 A1 inh -0.1 and T cruzi repl -9.5.
`Cc1c(C(=O)c2cccc3ccccc23)c2cccc3c2n1[C@H](CN1CCOCC1)CO3` gave CSC inhib 100.1*, Calb FLC 23.0, Bfl-1 A1 inh -0.2, T cruzi repl 72.3* and TAG inh 4.9.
`CC(C)(C)C(=O)N1Cc2ccccc2-n2nncc2C1` gave TAG inh 116.9.
CC(C)(C)c1cc([N+](=O)[O-])cc(C(C)(C)C)c1O was read as Beta apoptosis 99.9*, CSC inhib 46.8, Calb FLC 2.0, Bfl-1 A1 inh 0.4 and T cruzi repl -94.4.
`O=C1C2CCCN2C(c2ccccc2)N1c1ccccn1` (configuration not stated) gave Beta apoptosis -6.6, CSC inhib -12.2, Calb FLC 62.6*, Bfl-1 A1 inh -1.0, T cruzi repl 0.9 and TAG inh 0.8.
For COc1cc2nc(CN3CC=C(c4ccccc4)CC3)[nH]c(=O)c2cc1OC the results were Beta apoptosis 1.0, CSC inhib 89.8*, Calb FLC 10.8, Bfl-1 A1 inh 0.2, T cruzi repl 31.8 and TAG inh 73.2*.
For Oc1ccc(-[n+]2c(-c3ccccc3)cc(-c3ccccc3)cc2-c2ccccc2)cc1 the results were Beta apoptosis 123.0*, CSC inhib -15.3, Calb FLC 102.6*, Bfl-1 A1 inh 1.8, T cruzi repl 49.9 and TAG inh 12.2.
Screening Cc1ccc(CN2CCCC(C(=O)c3sccc3C)C2)o1 (configuration not stated) returned Beta apoptosis -3.4, CSC inhib -8.8, Calb FLC 11.6, Bfl-1 A1 inh 0.8, T cruzi repl 66.0* and TAG inh -4.5.
CCCCCCOc1ccc(CN2CCN(CC)CC2)cc1 was read as Beta apoptosis 6.9, CSC inhib 72.9, Calb FLC 3.1, Bfl-1 A1 inh 0.1 and T cruzi repl 65.0*.
Screening CCCCCCn1c(N)c(C(=O)NCCN2CCOCC2)c2nc3ccccc3nc21 returned Beta apoptosis -2.7, CSC inhib 111.3*, Calb FLC 6.6, Bfl-1 A1 inh 0.8, T cruzi repl 28.2 and TAG inh -6.3.
Screening CC(C(=O)c1ccc(Cl)cc1Cl)n1cncn1 (configuration not stated) returned Beta apoptosis -5.1, CSC inhib 0.7, Calb FLC -1.5, Bfl-1 A1 inh 1.1 and T cruzi repl -9.9.
`COc1cc2c(cc1OC)C1C(=O)c3ccc4c(c3OC1CO2)CC(C(C)C)O4` (configuration not stated) gave TAG inh -7.3.
`Cc1ccc(N/N=C/c2c(O)n(-c3ccccc3)c(=O)[nH]c2=O)cc1` gave Beta apoptosis -13.9, CSC inhib 96.4*, Calb FLC -4.2, Bfl-1 A1 inh -1.7, T cruzi repl 25.6 and TAG inh 2.8.
`O=C(c1ccc(N2CCCCC2)c([N+](=O)[O-])c1)N1CCC2(CC1)OCCO2` gave Beta apoptosis -5.7, CSC inhib 15.6, Calb FLC 8.8, Bfl-1 A1 inh -0.2, T cruzi repl -6.3 and TAG inh -11.0.
Screening COC(=O)c1nc(-c2ccc3c(n2)C(=O)C(N)=C(OC)C3=O)c(N)c(-c2ccc(OC)c(OC)c2O)c1C returned Beta apoptosis 110.9*, CSC inhib 112.8*, Calb FLC 19.2, Bfl-1 A1 inh 0.5 and T cruzi repl 50.4.
Screening Cc1ccsc1C(=O)C1CCCN(Cc2cnc(N3CCCC3)s2)C1 (configuration not stated) returned Beta apoptosis 0.4, CSC inhib 9.5, Calb FLC -9.2, Bfl-1 A1 inh 0.0, T cruzi repl 63.3* and TAG inh -6.4.
`COc1ccc(CCNCc2ccc(SC)cc2)cc1` gave Beta apoptosis -2.6, CSC inhib 10.4, Calb FLC -2.4, Bfl-1 A1 inh 0.5 and T cruzi repl 60.5*.
Screening CCOC(=O)CC1c2ccccc2-n2nncc2CN1Cc1ccc(OC)cc1 (configuration not stated) returned TAG inh -0.4.
